In assay [1] the test system is Chorioallantoic membrane. The experiment in a line: Antiangiogenic activity in chicken egg embryo assessed as inhibition of bFGF/VEGF-induced angiogenesis in chorioallantoic membrane after 3 days. The class given is functional. Particulars: Gallus gallus. The essentials: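 Fertilized chick embryos were incubated at 37.5 °C for 3 days, removed from the shell, and kept 7 further days. Each compound was added to a collagen plug containing bFGF (10 ng/plug) plus VEGF (30 ng/plug) and placed on the CAM of 10-day embryos for 3 days. PBS was the negative control. Plugs were imaged and scored masked on a 0–3 angiogenesis scale, reported as mean ± SEM, and analysed by one-way ANOVA with Dunnett's test.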

Assay [2] concerns MDA-MB-231. The assay is described as follows: Antimigratory activity in human MDA-MB-231 cells over-expressed with fascin assessed as inhibition of cell migration at 10 uM after 24 hrs by Transwell assay.
In assay [3] the test system is HeLa (Homo sapiens). The experiment in a line: Induction of disorganization of actin filaments in human HeLa cells assessed as decrease in F-actin staining intensity near cell membrane at 10^-6 M by phalloidin staining.
Assay [4] deals with MDA-MB-231. The experiment in a line: Cytotoxicity against human MDA-MB-231 cells assessed as survival at 1 uM after 5 days. The class given is functional. The following applies: MDA-MB-231, 120 h, read-out: Survival.
In assay [5] the test system is MDA-MB-231. The assay is described as follows: Antimigratory activity in human MDA-MB-231 cells after 24 hrs using transwell system by light microscopy. In kind it is functional, cell-based. The following applies: MDA-MB-231, 24 h. Put shortly: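 Transwell chambers: 2.5×10^4 cells in serum-free, phenol red-free medium in the upper chamber, with DMEM + 5% FBS below as chemoattractant. Compounds at 10^-8, 10^-7, 10^-6 and 10^-5 M, with 0.1% DMSO vehicle, for 24 h. Membranes were scrubbed, formalin-fixed, methanol-permeabilized and stained with 0.1% crystal violet. Migrated cells were counted by light microscopy per 100× field as % of vehicle. IC50 is the concentration giving 50% migration inhibition.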

The subject of assay [6] is MDA-MB-231. The assay is described as follows: Antiinvasive activity in human MDA-MB-231 cells at 10 uM after 24 hrs by matrigel assay. The class given is functional. Particulars: MDA-MB-231, 24 h. The essentials:
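Cells serum-starved 24 h, trypsinized and resuspended in medium with DMSO or compound; 2.5×10^4 cells/well seeded on Matrigel-coated inserts. Bottom well held 10% FBS medium with DMSO or 10 μM compound. After 24 h, non-invaded cells were scrubbed off and invaded cells fixed (4% formaldehyde, 10 min, RT), stained with 0.04% crystal violet and counted at 100× in five random fields. Result is % invasion relative to DMSO.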

SMILES strings stand for the structures. Active and inactive are the calls of the source. No cut-off for these calls is given here.

Consider `CCCCCCn1c(-c2ccc(C)cc2C)cs/c1=N\C(=O)c1ccccc1`, for which the inhibition – broadly, the relative decrease from the control value, in per cent – in assay [1] is “Active”. Also, the inhibition entry in assay [2] was “inactive”. In addition, the result in assay [3] was Active. Moreover, the viability at 1 µM in assay [4] was 90%. Further, in assay [5], the IC50 (commonly the point on the concentration scale where inhibition reaches its midpoint) was 45 nM. The inhibition at 10 µM in assay [6] was more than 50%.
Turning to `CCCCCCCCCCCCn1c(-c2ccc(C)cc2C)cs/c1=N\C(=O)c1ccccc1`, the inhibition entry in assay [1] was “Active”. For the same compound, the outcome in assay [3] was Active. In addition, in assay [4], the viability at 1 µM is 110%. The compound further had an IC50 in assay [5] of 24 nM. Besides, in assay [6], the inhibition at 10 µM is more than 50%.

These data come from ChEMBL document CHEMBL3352186, “Modification and biological evaluation of thiazole derivatives as novel inhibitors of metastatic cancer cell migration and invasion” (J Med Chem, 2014).
